In ChEMBL document CHEMBL1145132, “N-hydroxy-3-phenyl-2-propenamides as novel inhibitors of human histone deacetylase with in vivo antitumor activity: discovery of (2E)-N-hydroxy-3-[4-[[(2-hydroxyethyl)[2-(1H-indol-3-yl)ethyl]amino]methyl]phenyl]-2-propenamide (NVP-LAQ824)” (J Med Chem, 2003):
Where “and” joins values, the source holds several entries; their conditions need not be identical. Equal entries are not always repeated.

Tests used:
[1] = system: NCI-H1299; assay: Inhibitory activity against H1299 human lung carcinoma cell growth; format: functional, cell-based
[2] = system: HCT-116; assay: Inhibitory activity against HCT116 human colon cell growth; format: functional, cell-based
[3] = system: Mus musculus; assay: Compound was tested for efficacy in athymic mice bearing HCT116 subcutaneous tumor xenografts at a dose of 100 mg/kg and change in the body weight of the mouse was evaluated; format: functional
Outline: (§1)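 Female outbred athymic nu/nu mice, ≈10⁶ HCT116 cells injected sc in right axillary region under anesthesia; treatment began when tumors ≈100 mm³ (day 13 post-implant), groups of eight balanced on tumor volume. Compound given iv as lactate salt in 10% DMSO/D5W, qd 5×/week for 15 doses. Individual body weights recorded once weekly; % change from start reported.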

[4] = system: Mus musculus; assay: Compound was tested in vivo for efficacy in athymic mice bearing HCT116 subcutaneous tumor xenografts at a dose of 100 mg/kg and change in the body weight of the mouse was evaluated; format: functional; conditions: route intravenous; outline: as §1
[5] = system: Mus musculus; assay: Compound was tested in vivo for efficacy in athymic mice bearing HCT116 subcutaneous tumor xenografts at a dose of 25 mg/kg and change in the body weight of the mouse was evaluated; format: functional
[6] = system: Mus musculus; assay: Compound was tested in vivo for efficacy in athymic mice bearing HCT116 subcutaneous tumor xenografts at a dose of 50 mg/kg and change in the body weight of the mouse was evaluated; format: functional; conditions: route intravenous; outline: as §1
[7] = system: Mus musculus; assay: Compound was tested in vivo for efficacy in A549 human lung carcinoma xenograft model at a dose of 10 mg/kg and change in the body weight of the mouse was evaluated; format: functional
Outline: (§2)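 Female outbred athymic nu/nu mice, ≈10⁷ A549 cells injected sc in right axillary region; treatment began ≈20 days post-implant at tumors ≈100 mm³, eight mice per group balanced on tumor volume. Dosing iv as lactate salt in 10% DMSO/D5W, qd 5×/week for 15 doses. Body weights recorded once weekly; % change reported.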

[8] = system: Mus musculus; assay: Compound was tested in vivo for efficacy in A549 human lung carcinoma xenograft model at a dose of 100 mg/kg and change in the body weight of the mouse was evaluated; format: functional; outline: as §2
[9] = system: Mus musculus; assay: Compound was tested in vivo for efficacy in A549 human lung carcinoma xenograft model at a dose of 25 mg/kg and change in the body weight of the mouse was evaluated; format: functional; outline: as §2
[10] = system: Mus musculus; assay: Compound was tested in vivo for efficacy in A549 human lung carcinoma xenograft model at a dose of 50 mg/kg and change in the body weight of the mouse was evaluated; format: functional; outline: as §2
[11] = system: Mus musculus; assay: Compound was tested in vivo for efficacy in athymic mice bearing HCT116 subcutaneous tumor xenografts at a dose of 10 mg/kg and change in the body weight of the mouse was evaluated; format: functional; conditions: route intravenous; outline: as §1
[12] = system: Mus musculus; assay: Ratio of the change in tumor volume of treated animals to the change in tumor volume of control animals at a dose of 50 mg/kg (A549 human lung carcinoma xenograft study); format: functional
Outline: (§3)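 A549 sc xenografts (≈10⁷ cells) in female athymic nude mice, eight per group, dosed from ≈100 mm³ tumors (day 20) iv as lactate salt in 10% DMSO/D5W qd 5×/week for 15 doses. Weekly tumor measurement; % T/C = treated over vehicle-control change in tumor volume; one-tailed Student's t-test.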

[13] = system: Mus musculus; assay: Compound was tested for maximum tolerated dose (MTD) that resulted in no deaths when administered intravenously for five days; format: functional
Outline: (§4)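 Athymic mice, four per group, dosed iv once daily for five consecutive days, up to a maximum of 200 mg/kg/day. Compound given as the lactate salt in 10% DMSO in 5% dextrose/water (final DMSO 10%). MTD taken as the highest dose that caused no deaths.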

[14] = system: Mus musculus; assay: Ratio of the change in tumor volume of treated animals to the change in tumor volume of control animals at a dose of 10 mg/kg; format: functional
Outline: (§5)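 HCT116 sc xenografts (≈10⁶ cells) in female athymic nude mice, eight per group, treated from ≈100 mm³ tumors with iv lactate salt in 10% DMSO/D5W qd 5×/week for 10 or 15 doses. Tumors measured weekly; % T/C = change in treated tumor volume over change in vehicle-control tumor volume; one-tailed Student's t-test.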

[15] = system: Mus musculus; assay: Ratio of the change in tumor volume of treated animals to the change in tumor volume of control animals at a dose of 10 mg/kg (A549 human lung carcinoma xenograft study); format: functional; outline: as §3
[16] = system: Mus musculus; assay: Ratio of the change in tumor volume of treated animals to the change in tumor volume of control animals at a dose of 100 mg/kg; format: functional; conditions: 100 mg/kg; outline: as §5
[17] = system: Mus musculus; assay: Ratio of the change in tumor volume of treated animals to the change in tumor volume of control animals at a dose of 100 mg/kg (A549 human lung carcinoma xenograft study); format: functional; outline: as §3
[18] = system: Mus musculus; assay: Ratio of the change in tumor volume of treated animals to the change in tumor volume of control animals at a dose of 25 mg/kg; format: functional; outline: as §5
[19] = system: Mus musculus; assay: Ratio of the change in tumor volume of treated animals to the change in tumor volume of control animals at a dose of 25 mg/kg (A549 human lung carcinoma xenograft study); format: functional; outline: as §3
[20] = system: Mus musculus; assay: Ratio of the change in tumor volume of treated animals to the change in tumor volume of control animals at a dose of 50 mg/kg; format: functional; outline: as §5
[21] = molecular target: Histone deacetylase; assay: Inhibitory activity against histone deacetylase (HDAC) enzyme obtained from H1299 human lung carcinoma cell lysates
[22] = system: Mus musculus; assay: Compound was tested in vivo for efficacy in athymic mice bearing HCT116 subcutaneous tumor xenografts at a dose of 40 mg/kg and change in the body weight of the mouse was evaluated; format: functional; outline: as §1
[23] = system: Mus musculus; assay: Compound was tested in vivo for maximum tolerated dose (MTD) that resulted in no deaths when administered intravenously for five days; format: functional; outline: as §4
[24] = system: Mus musculus; assay: Ratio of the change in tumor volume of treated animals to the change in tumor volume of control animals at a dose of 40 mg/kg; format: functional; outline: as §5

Question: Which IC50 [1] does the source give for `O=C(/C=C/c1ccc(CN(CCO)CCc2c[nH]c3ccccc23)cc1)NO` [DACINOSTAT] here?
Answer: Its IC50 is 150 nM.

Question: And the IC50 [2]?
Answer: The IC50 was 10 nM.

Question: And the Body weight change [3]?
Answer: The Body weight change was -0.9%.

Question: What about the Body weight change [4] of the same compound?
Answer: The Body weight change was 1.4%.

Question: What about the Body weight change [5] of the same compound?
Answer: Its Body weight change is 0%.

Question: What about the Body weight change [6] of the same compound?
Answer: Its Body weight change is 2.3%.

Question: And the Body weight change [7]?
Answer: Its Body weight change is 1.3%.

Question: What about the Body weight change [8] of the same compound?
Answer: Its Body weight change is 0.4%.

Question: What about the Body weight change [9] of the same compound?
Answer: The Body weight change was -0.9%.

Question: What about the Body weight change [10] of the same compound?
Answer: The Body weight change was -0.4%.

Question: What about the Body weight change [11] of the same compound?
Answer: Its Body weight change is 2.7%.

Question: What about the T/C [12] of the same compound?
Answer: Its T/C is 15%.

Question: And the MTD [13]?
Answer: Its MTD is greater than 200 mg/kg.

Question: And the T/C [14]?
Answer: The T/C was 55%.

Question: What about the T/C [15] of the same compound?
Answer: The T/C was 32%.

Question: And the T/C [16]?
Answer: The T/C was 12% and 20%.

Question: And the T/C [17]?
Answer: Its T/C is 7%.

Question: What about the T/C [18] of the same compound?
Answer: The T/C was 38%.

Question: And the T/C [19]?
Answer: The T/C was 20%.

Question: And the T/C [20]?
Answer: The T/C was 27%.

Question: With `O=C(/C=C/c1ccc(CN(CCc2c[nH]c3ccccc23)C2CCOCC2)cc1)NO` as the compound, how does the IC50 [1] read?
Answer: The IC50 was 40 nM.

Question: And the IC50 [2]?
Answer: The IC50 was 6 nM.

Question: And the IC50 [21]?
Answer: Its IC50 is 10 nM.

Question: What about the Body weight change [22] of the same compound?
Answer: The Body weight change was 0.1%.

Question: And the MTD [23]?
Answer: The MTD was 40 mg/kg.

Question: What about the T/C [24] of the same compound?
Answer: Its T/C is 32%.
